Data: publication PMC3983339 (Journal of Medicinal Chemistry, 2014)

Tests used:
PRMT1 [1] = molecular target: T1, PRMT1 (Rattus norvegicus, UniProt Q63009); test: radiometric P81 filter binding assay, PRMT1; format: biochemical; conditions: for inhibition at 20 µM: read-out: inhibition of PRMT1
[2] = system: intracellular PRMT1 activity (GFP-ALY methylation) in 293T cells; test: GFP-ALY methylation in 293T cells; format: cell-based, human
How it was run: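 A stable 293T line expressing GFP-ALY, kept in DMEM plus 10% FBS, was exposed to 20 μM test compound for 15 h. Cells were lysed on ice for 30 min in H buffer (150 mM NaCl, 20 mM Tris pH 7.8, 1% NP-40, phosphatase/protease inhibitors, 1 mM DTT) and cleared at 12000g for 20 min. GFP-ALY was pulled down on GFP antibody beads and analysed by SDS–PAGE and ASYM24 Western blot with chemiluminescence detection.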

HEL cells = test: CellTiter-Glo cell viability, HEL cells; format: cell-based; conditions: HEL cells (JAK2V617F), 20 μM, 3 days
How it was run: (§1)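 Leukemia cell lines were grown in RPMI plus 10% FBS and seeded at 1000–1500 cells per well. Cultures received 20 μM test compound or an equal amount of DMSO. CellTiter-Glo reagent was added at 0, 24, 48 and 72 h after treatment, and luminescence was read. Viability is expressed as viable cells in the treated group as a percentage of the DMSO control.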

MOLM-13 cells = test: CellTiter-Glo cell viability, MOLM-13 cells; format: cell-based; conditions: 20 μM, compared with HEL, Jurkat, HL-60
How it was run: as §1

CHRF-288-11 cells = test: CellTiter-Glo cell viability, CHRF-288-11 cells; format: cell-based; conditions: 20 μM, compared with HEL, Jurkat, HL-60
How it was run: as §1

CMY cells = test: CellTiter-Glo cell viability, CMY cells; format: cell-based; conditions: 20 μM, compared with HEL, Jurkat, HL-60
How it was run: as §1

PRMT1 [3] = molecular target: T1, PRMT1; test: steady-state kinetic analysis of PRMT1 inhibition; format: biochemical; conditions: for Ki: Kis
leukemia cell lines = test: CellTiter-Glo cell viability, panel of leukemia cell lines; format: cell-based; conditions: 10 different leukemia cell lines, 20 μM, 3 consecutive days
PRMT1 [4] = molecular target: T1, PRMT1; test: competitive fluorescence anisotropy binding assay; conditions: 524 nm, 0.2 μM H4-FL, 2.0 μM PRMT1, increasing compound concentration
How it was run: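 Recombinant His6-PRMT1 was expressed in E. coli BL21(DE3) and Ni-NTA purified. 0.2 μM fluorescein-H4(1–20) and 2 μM PRMT1 were mixed, then test compound was titrated in until anisotropy levelled off. Excitation was 498 nm and emission 524 nm. Anisotropy from several scans was plotted against inhibitor concentration.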

PRMT5 = PRMT5 (Homo sapiens, UniProt O14744); test: radiometric P81 filter binding assay, PRMT5; format: biochemical; conditions: initial screening at 20 μM compound
How it was run: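 HA-PRMT5 was co-expressed with WDR77 in HEK293T cells and purified on HA-peptide agarose by peptide elution. Reactions at 30 °C used 50 mM HEPES pH 8.0, 50 mM NaCl, 1 mM EDTA, 0.5 mM DTT, with 0.5 μM [3H]SAM and 1 μM H4(1–20) peptide. Test compound at 20 μM was preincubated with enzyme and [3H]SAM for 5 min at room temperature, then peptide was added to start the reaction. Mixtures were spotted on P81 paper, washed with 50 mM NaHCO3 pH 9.0, and counted by scintillation. Controls lacked inhibitor, or both peptide and inhibitor.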

[5] = varied H4-20, [3H]AdoMet fixed at 3 μM

T1 sequence (Q63009 whole entry): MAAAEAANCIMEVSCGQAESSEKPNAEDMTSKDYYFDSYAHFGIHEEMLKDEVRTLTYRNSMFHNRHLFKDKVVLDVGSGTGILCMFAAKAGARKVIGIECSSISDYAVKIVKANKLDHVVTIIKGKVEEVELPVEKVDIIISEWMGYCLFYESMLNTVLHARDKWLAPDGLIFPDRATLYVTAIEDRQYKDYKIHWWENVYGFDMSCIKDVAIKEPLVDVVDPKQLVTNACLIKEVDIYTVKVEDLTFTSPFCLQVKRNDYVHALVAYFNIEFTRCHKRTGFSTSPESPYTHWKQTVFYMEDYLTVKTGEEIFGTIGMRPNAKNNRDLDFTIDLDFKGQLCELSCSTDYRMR
PRMT5, sequence (O14744 whole entry, species assumed): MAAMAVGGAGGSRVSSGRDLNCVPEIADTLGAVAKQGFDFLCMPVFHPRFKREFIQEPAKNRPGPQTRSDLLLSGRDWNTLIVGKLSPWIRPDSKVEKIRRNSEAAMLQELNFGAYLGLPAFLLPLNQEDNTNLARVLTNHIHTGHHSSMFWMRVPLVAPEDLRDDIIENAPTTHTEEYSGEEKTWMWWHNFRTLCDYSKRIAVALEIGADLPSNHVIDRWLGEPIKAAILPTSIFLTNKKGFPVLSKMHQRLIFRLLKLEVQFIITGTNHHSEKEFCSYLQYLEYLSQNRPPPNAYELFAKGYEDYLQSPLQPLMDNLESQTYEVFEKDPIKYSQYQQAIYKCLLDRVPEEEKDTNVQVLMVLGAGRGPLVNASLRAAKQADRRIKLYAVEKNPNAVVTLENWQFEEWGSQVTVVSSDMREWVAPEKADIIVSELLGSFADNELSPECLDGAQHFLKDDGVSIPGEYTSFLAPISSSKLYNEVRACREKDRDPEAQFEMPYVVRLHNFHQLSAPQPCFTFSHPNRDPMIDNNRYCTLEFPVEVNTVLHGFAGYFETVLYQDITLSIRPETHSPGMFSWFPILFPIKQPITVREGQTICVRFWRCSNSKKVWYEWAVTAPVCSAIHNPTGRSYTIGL
PRMT5, sequence (Q9BQA1 whole entry partner, species assumed): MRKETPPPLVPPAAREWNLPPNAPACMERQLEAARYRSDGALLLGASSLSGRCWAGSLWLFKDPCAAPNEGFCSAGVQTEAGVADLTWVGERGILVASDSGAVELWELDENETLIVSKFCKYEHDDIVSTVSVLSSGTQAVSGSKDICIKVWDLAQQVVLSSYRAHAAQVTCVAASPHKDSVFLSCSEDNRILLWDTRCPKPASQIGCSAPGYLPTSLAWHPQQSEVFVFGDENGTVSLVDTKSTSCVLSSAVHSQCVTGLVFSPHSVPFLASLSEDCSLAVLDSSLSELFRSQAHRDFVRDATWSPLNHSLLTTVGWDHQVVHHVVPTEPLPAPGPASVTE

Row | inhibition of PRMT5 (PRMT5) | inhibition of PRMT1 (PRMT1 [1]; initial screening at 20 μM compound) | Structure (SMILES) | inhibition at 20 µM (PRMT1 [1]) [%] | level of methylated GFP-ALY protein ([2]; 293T cells, 20 μM, 15 h, ASYM24 antibody) | cell membrane permeability ([2]; inferred from inhibition of cellular PRMT1 activity in 293T cells) | cell growth (HEL cells) | sensitivity of cell growth versus other cell lines (MOLM-13 cells) | sensitivity of cell growth versus other cell lines (CHRF-288-11 cells) | sensitivity of cell growth versus other cell lines (CMY cells) | Ki (PRMT1 [3]; [5]) [µM] | Ki (PRMT1 [3]; varied [3H]SAM, H4-20 fixed at 15 μM) [µM] | Kis smaller than Kii (PRMT1 [3]; varied H4-20) | Kii (PRMT1 [3]; [5]) [µM] | cell growth (leukemia cell lines) | fluorescence anisotropy plateau of H4-FL and PRMT1 mixture (PRMT1 [4])
1 |  |  | N=C(N)c1ccc(-c2ccc(-c3ccc(OCCCCCCCCOc4ccc(-c5ccc(-c6ccc(C(=N)N)cc6)o5)cc4)cc3)o2)cc1 [Compound 2] | > 85 |  |  |  |  |  |  |  |  |  |  |  | 
2 |  |  | N=C(N)c1ccc(-c2ccc(-c3ccc(C(=N)N)cc3)o2)cc1 [Compound 1, 2,5-bis(4-amidinophenyl)furan] | > 75 | significantly reduced | permeable to cell membrane | except HEL cells | more sensitive | more sensitive | more sensitive | 2.6 | 16 | about 14 fold | 38 | inhibited cell growth for most of the leukemia cell lines | about 0.055
3 | very weak activity | very weak activity | N=C(N)c1ccc(-c2ccc(-c3ccc(C(=N)N)c(F)c3)o2)cc1F [Compound 21] |  |  |  |  |  |  |  |  |  |  |  |  | 
